Reference: ChEMBL document CHEMBL1821697, “Design and synthesis of brain penetrant selective JNK inhibitors with improved pharmacokinetic properties for the prevention of neurodegeneration” (Bioorg Med Chem Lett, 2011)

Key:
[1] = Oxidative metabolic stability in mouse liver microsomes assessed as compound remaining at 1 uM after 30 mins; format: ADME, Microsome; conditions: read-out: Stability
Method in brief: (§1)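 Test compound was incubated with mouse, rat or human liver microsomes for 30 min. The read-out is percent of parent compound remaining.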

[2] = target: Mitogen-activated protein kinase 10 (Homo sapiens, UniProt P53779); experiment: Inhibition of recombinant JNK3 using ser73 of c-jun as substrate preincubated for 15 mins measured after 60 mins by TR-FRET assay
Sequence of Mitogen-activated protein kinase 10 (P53779 whole entry): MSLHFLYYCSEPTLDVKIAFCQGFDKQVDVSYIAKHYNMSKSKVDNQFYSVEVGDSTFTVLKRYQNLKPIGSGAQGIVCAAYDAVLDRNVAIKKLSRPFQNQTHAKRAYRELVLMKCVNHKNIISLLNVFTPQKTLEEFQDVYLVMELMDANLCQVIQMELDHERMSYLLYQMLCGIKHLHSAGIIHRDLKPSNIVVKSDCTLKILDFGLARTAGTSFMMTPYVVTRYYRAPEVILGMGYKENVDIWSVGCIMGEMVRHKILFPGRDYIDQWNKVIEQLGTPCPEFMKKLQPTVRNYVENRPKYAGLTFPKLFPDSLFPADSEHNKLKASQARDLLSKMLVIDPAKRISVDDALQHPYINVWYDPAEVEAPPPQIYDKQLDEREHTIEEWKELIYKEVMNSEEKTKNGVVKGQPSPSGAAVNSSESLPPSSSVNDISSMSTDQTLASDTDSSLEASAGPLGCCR
Method in brief: (§2)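 Recombinant JNK enzyme assay run at 10 µM ATP. IC50 values are means of at least three experiments.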

[3] = Oxidative metabolic stability in human liver microsomes assessed as compound remaining at 1 uM after 30 mins; format: ADME, Microsome; conditions: read-out: Stability; method in brief: as §1
[4] = Oxidative metabolic stability in rat liver microsomes assessed as compound remaining at 1 uM after 30 mins; format: ADME, Microsome; conditions: read-out: Stability; method in brief: as §1
[5] = target: Mitogen-activated protein kinase 9 (Homo sapiens, UniProt P45984); experiment: Inhibition of recombinant JNK2 using ser73 of c-jun as substrate preincubated for 15 mins measured after 60 mins by TR-FRET assay; method in brief: as §2
Sequence of Mitogen-activated protein kinase 9 (P45984 whole entry): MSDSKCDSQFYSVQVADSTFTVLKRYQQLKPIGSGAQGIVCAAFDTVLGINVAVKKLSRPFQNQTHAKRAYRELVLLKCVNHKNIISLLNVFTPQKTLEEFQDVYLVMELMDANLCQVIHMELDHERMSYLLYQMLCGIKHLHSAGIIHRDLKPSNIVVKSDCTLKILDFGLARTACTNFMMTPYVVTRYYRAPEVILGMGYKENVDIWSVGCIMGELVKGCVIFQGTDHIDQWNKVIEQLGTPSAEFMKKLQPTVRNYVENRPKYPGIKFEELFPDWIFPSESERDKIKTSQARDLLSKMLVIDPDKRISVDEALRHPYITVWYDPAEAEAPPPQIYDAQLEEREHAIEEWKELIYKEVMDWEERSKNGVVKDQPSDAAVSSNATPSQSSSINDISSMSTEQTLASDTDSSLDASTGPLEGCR

[6] = target: Mitogen-activated protein kinase 8 (Homo sapiens, UniProt P45983); experiment: Inhibition of recombinant JNK1 using ser73 of c-jun as substrate preincubated for 15 mins measured after 60 mins by TR-FRET assay; method in brief: as §2
Sequence of Mitogen-activated protein kinase 8 (P45983 whole entry): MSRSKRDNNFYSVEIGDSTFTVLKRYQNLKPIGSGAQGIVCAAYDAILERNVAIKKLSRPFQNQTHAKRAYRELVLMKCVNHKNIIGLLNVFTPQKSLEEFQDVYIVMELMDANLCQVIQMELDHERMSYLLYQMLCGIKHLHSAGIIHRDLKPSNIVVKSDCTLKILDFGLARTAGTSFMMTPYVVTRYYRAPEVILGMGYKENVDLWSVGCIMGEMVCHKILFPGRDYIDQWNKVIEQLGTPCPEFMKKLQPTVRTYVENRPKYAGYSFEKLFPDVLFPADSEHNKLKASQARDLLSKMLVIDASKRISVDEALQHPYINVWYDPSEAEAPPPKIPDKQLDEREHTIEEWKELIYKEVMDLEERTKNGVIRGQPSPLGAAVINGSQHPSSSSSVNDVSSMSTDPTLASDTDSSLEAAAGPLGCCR

Row | Structure (SMILES) | remaining at 0.5 h, 1 µM [1] | IC50 [2] | remaining at 0.5 h, 1 µM [3] | remaining at 0.5 h, 1 µM [4] | IC50 [5] | IC50 [6]
1 | O=C(Cc1cc(C(F)(F)F)cc2ncccc12)Nc1scc(Br)c1-c1nnc[nH]1 | 3% | 280 nM | 31% | 16% | 337 nM | 178 nM
2 | O=C(Cn1c(=O)ccn2nc(C(F)(F)F)cc12)Nc1scc(Br)c1-c1ncn[nH]1 | 3% | 14 nM | 48% | 42% | 36 nM | 3 nM
3 | O=C(Cc1ccc(C(F)(F)F)c2ncccc12)Nc1scc(Cl)c1-c1ncn[nH]1 | 3% | 183 nM | 32% | 1% | 24 nM | 81 nM
4 | N#Cc1csc(NC(=O)Cn2c(=O)ccc3cc(C(F)(F)F)ccc32)c1-c1nccs1 | 52% | 9 nM | 75% | 76% | 53 nM | 7 nM
5 | O=C(Cc1ccc(F)c2cnccc12)Nc1scc(Br)c1-c1ncn[nH]1 | 34% | 24 nM | 44% | 5% | 68 nM | 16 nM
6 | N#Cc1csc(NC(=O)Cn2c(=O)ccc3cc(C(F)(F)F)ccc32)c1-c1cscn1 | 17% | 8 nM | 32% | 8% | 17 nM | 2 nM
7 | Cn1cnc(-c2c(Br)csc2NC(=O)CN2C(=O)CCc3ncccc32)n1 | 33% | 3 nM | 46% | 37% | 13 nM | 1 nM
8 | O=C(Cn1c(=O)ccn2nccc12)Nc1scc(Br)c1-c1ncn[nH]1 | 50% | 8 nM | 72% | 71% | 74 nM | 8 nM
9 | N#Cc1csc(NC(=O)CN2C(=O)CCc3ncccc32)c1-c1nccs1 | 7% | 11 nM | 16% | 1% | 62 nM | 10 nM
10 | O=C(CN1C(=O)CCc2ccccc21)Nc1scc(Br)c1-c1ncn[nH]1 | 0% |  | 24% | 0% |  | 

Next, values leading:

Row | remaining at 0.5 h, 1 µM [1] | IC50 [2] | remaining at 0.5 h, 1 µM [3] | remaining at 0.5 h, 1 µM [4] | IC50 [5] | IC50 [6] | Structure (SMILES)
11 | 16% | 6 nM | 64% | 39% | 12 nM | 2 nM | O=C(Cn1c(=O)ccc2cc(OC(F)(F)F)ccc21)Nc1scc(Br)c1-c1ncn[nH]1
12 | 35% | 14 nM | 64% | 2% | 38 nM | 8 nM | O=C(Cn1c(=O)ccc2nc(C(F)(F)F)ccc21)Nc1scc(Br)c1-c1ncn[nH]1
13 | 51% | 7 nM | 85% | 60% | 8 nM | 4 nM | O=C(Cn1c(=O)ccc2cnccc21)Nc1scc(Br)c1-c1ncn[nH]1
14 | 10% | 19 nM | 29% | 26% | 68 nM | 11 nM | O=C(Cn1c(=O)ccc2ccc(OC(F)(F)F)cc21)Nc1scc(Br)c1-c1ncn[nH]1
15 | 29% | 9 nM | 44% | 25% | 21 nM | 6 nM | O=C(Cn1c(=O)ccc2ccc(C(F)(F)F)cc21)Nc1scc(Br)c1-c1ncn[nH]1
16 | 43% | 6 nM | 77% | 43% | 21 nM | 4 nM | O=C(Cn1c(=O)ccc2cnc(C(F)(F)F)cc21)Nc1scc(Br)c1-c1ncn[nH]1
